These results are taken from ChEMBL document CHEMBL4765486, “Novel Nonsecosteroidal Vitamin D Receptor Modulator Combined with Gemcitabine Enhances Pancreatic Cancer Therapy through Remodeling of the Tumor Microenvironment” (J Med Chem, 2021).

Structures are written as SMILES. Calls of active or inactive are those of the source. The rule behind the calls is not given here. Some results are limits rather than exact numbers.

Assay [1] relates to LTC-14. Description: Inhibition of rat LTC-14 cell activation assessed decrease in TGF-beta1 induced Colla1 mRNA expression at 0.5 uM incubated for 24 hrs by q-PCR analysis. It is filed as functional. An outline of the steps:
(§1)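 Immortalized rat PSC line LTC-14, about 1×10^5 cells per well, was grown 24 h at 37 °C in 5% CO2. Cells then received compound (0.5 μM) plus TGF-β1 for 24 h; TGF-β1 is stated as 0.5 ng/mL in the text and 5 ng/mL in the methods. Col1a1 and Acta2 mRNA were measured by RT-qPCR. Mean ± SD versus TGF-β1 alone.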

Assay [2] relates to LTC-14. The assay is described as follows: Inhibition of rat LTC-14 cells activation assessed decrease in TGF-beta1 induced collagen 1 protein expression at 0.5 uM incubated for 24 hrs by Western blot analysis. It is filed as functional, cell-based. The gist of the method: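 LTC-14 cells were treated for 24 h with compound (0.5 μM) plus TGF-β1 (0.5 ng/mL in the text, 5 ng/mL in the methods). Lysates were run on 10% SDS-PAGE, transferred to PVDF and probed with rabbit anti-collagen I, with β-actin as reference. Bands were quantified by densitometry versus TGF-β1 alone.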
(In general: A western blot detects proteins with antibodies after separation by electrophoresis.)

Assay [3] concerns the target T1, Vitamin D3 receptor (Homo sapiens) (UniProt P11473).
T1 sequence (whole entry): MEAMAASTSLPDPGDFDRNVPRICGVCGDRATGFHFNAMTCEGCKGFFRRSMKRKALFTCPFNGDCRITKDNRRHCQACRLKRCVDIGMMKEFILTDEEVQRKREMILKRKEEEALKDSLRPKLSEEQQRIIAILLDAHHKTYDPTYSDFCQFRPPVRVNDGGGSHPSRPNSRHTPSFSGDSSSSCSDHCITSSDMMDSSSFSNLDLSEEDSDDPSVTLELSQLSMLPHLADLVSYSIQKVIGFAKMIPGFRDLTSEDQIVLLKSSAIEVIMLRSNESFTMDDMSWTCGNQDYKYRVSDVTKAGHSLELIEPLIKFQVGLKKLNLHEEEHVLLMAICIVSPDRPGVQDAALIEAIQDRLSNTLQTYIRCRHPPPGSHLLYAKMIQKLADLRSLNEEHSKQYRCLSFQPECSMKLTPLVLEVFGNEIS
The assay is described as follows: Binding affinity to VDR (unknown origin) at 1 uM by fluorescence polarization assay relative to calcipotriol. The gist of the method: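 PolarScreen VDR competitor fluorescence polarization assay with compounds at 1 μM in triplicate. Read-out used 535 nm excitation and 590 nm emission filters.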
In general terms: Polarisation of emitted light reports the rotation of a fluorescent probe.

Assay [4] deals with LTC-14. Description: Inhibition of rat LTC-14 cells activation assessed decrease in TGF-beta1 induced Acta2 mRNA expression at 0.5 uM incubated for 24 hrs by q-PCR analysis. It is filed as functional, cell-based. An outline of the steps:
as §1

Assay [5] in a line: Cytotoxicity against rat LTC-14 cells assessed as reduction in cell proliferation incubated for 24 hrs by MTT assay. It is filed as cell-based. The settings on record: LTC-14, 24 h. A general note: Tetrazolium dyes change colour on reduction, which living cells bring about.

`CCN(CC)CCCNC(=O)c1ccc(C(CC)(CC)c2ccc(OCCCCCC(O)(CC)CC)c(C)c2)n1CC`: the inhibition entry in assay [1], in assay [2] and in assay [4] was “Active” throughout. Besides, the RBA in assay [3] was determined as 33%. For the same compound, the IC50 in assay [5] is > 10 µM.

For `CCN(CC)CCCNC(=O)c1cc(C(CC)(CC)c2ccc(OCCCC(C)(C)O)c(C)c2)cn1CC`, the inhibition result in assay [1], in assay [2] and in assay [4] was “Active” throughout. Also, in assay [3], the RBA amounted to 24%. Further, the IC50 in assay [5] was > 10 µM.

As to `CCn1cc(C(CC)(CC)c2ccc(OCC(C)O)c(C)c2)cc1C(=O)NCC1CCOCC1` (stereo not given), the inhibition entry in assay [1], in assay [2] and in assay [4] was “Active” throughout. The RBA in assay [3] (filed as agonist) was 67%. Further, in assay [5], the IC50 is > 10 µM.

`CCN(CC)CCCNC(=O)c1ccc(C(CC)(CC)c2ccc(OCC(C)O)c(C)c2)n1CC` (stereo not given): the inhibition result in assay [1], in assay [2] and in assay [4] was “Active” throughout. For the same compound, in assay [3], the RBA was 30%. Further, in assay [5], the 50% inhibitory concentration (IC50) is > 10 µM.

As for `CCN(CC)CCNC(=O)c1ccc(C(CC)(CC)c2ccc(OCCCCC(O)(CC)CC)c(C)c2)n1CC`, the inhibition entry in assay [1], in assay [2] and in assay [4] was “Active” in each case. Moreover, the RBA in assay [3] (filed as agonist) was 71%. The IC50 in assay [5] is > 10 µM.

Take `CCN(CC)CCCNC(=O)c1cc(C(CC)(CC)c2ccc(OCC(C)O)c(C)c2)cn1CC` (stereo not given): the inhibition entry in assay [1], in assay [2] and in assay [4] was “Active” in each case. In assay [3] (filed as agonist), the RBA is 78%. Also, in assay [5], the half-inhibitory concentration (IC50) is > 10 µM.

For the compound `CCN(CC)CCCNC(=O)c1ccc(C(CC)(CC)c2ccc(OCC(O)C3CC3)c(C)c2)n1CC` (stereo not given), the inhibition entry in assay [1], in assay [2] and in assay [4] was “Active” throughout. Besides, the RBA in assay [3] is 39%. Besides, the half-maximal inhibitory concentration (IC50) in assay [5] is > 10 µM.

For the compound `CCN(CC)CCCNC(=O)c1cc(C(CC)(CC)c2ccc(OCCCCC(O)(CC)CC)c(C)c2)cn1CC`, the inhibition entry in assay [1], in assay [2] and in assay [4] was “Active” throughout. Moreover, the RBA in assay [3] came out at 27%. The IC50 in assay [5] is > 10 µM.

`CCn1c(C(=O)NCC2CCCO2)ccc1C(CC)(CC)c1ccc(OCCC(C)(C)O)c(C)c1` (stereo not given): the inhibition result in assay [1], in assay [2] and in assay [4] was “Active” in each case. The RBA in assay [3] (filed as agonist) is 59%. Also, the half-inhibitory concentration (IC50) in assay [5] was > 10 µM.

Take `CCN(CC)CCCNC(=O)c1cc(C(CC)(CC)c2ccc(OCCCCC(C)(C)O)c(C)c2)cn1CC`: the inhibition entry in assay [1], in assay [2] and in assay [4] was “Active” in each case. In assay [3], the RBA came out at 33%. Besides, the IC50 in assay [5] was > 10 µM.

Turning to `CCC(O)COc1ccc(C(CC)(CC)c2ccc(C(=O)NCCCN(CC)CC)n2CC)cc1C` (stereo not given), the inhibition result in assay [1], in assay [2] and in assay [4] was “Active” throughout. Also, in assay [3], the RBA was 28%. Besides, in assay [5], the IC50 was > 10 µM.

Take `CCn1c(C(=O)NCCN2CCOCC2)ccc1C(CC)(CC)c1ccc(OCCC(C)(C)O)c(C)c1`: the inhibition entry in assay [1], in assay [2] and in assay [4] was “Active” each time. For the same compound, in assay [3], the RBA is 18%. Besides, the 50% inhibitory concentration (IC50) in assay [5] was > 10 µM.

Take `CCN(CC)CCCNC(=O)c1cc(C(CC)(CC)c2ccc(OCCCCCC(O)(CC)CC)c(C)c2)cn1CC`: the inhibition entry in assay [1], in assay [2] and in assay [4] was “Active” each time. Further, the RBA in assay [3] came out at 32%. Besides, the half-maximal inhibitory concentration (IC50) in assay [5] is > 10 µM.

A word on the IC50: it is the concentration that inhibits the measured activity by half.
